In ChEMBL document CHEMBL3763134, “Arylpiperidines as a new class of oxidosqualene cyclase inhibitors” (Eur J Med Chem, 2016):
Activity calls are given as the source filed them. The rule behind the calls is not given here.

target: T1, Lanosterol synthase (Homo sapiens) (UniProt P48449); test: Inhibition of OSC in human HL60 cells assessed as accumulation of 2,3-oxidosqualene by GC-MS method; assay type: cell-based; conditions: HL-60
T1 sequence (whole entry): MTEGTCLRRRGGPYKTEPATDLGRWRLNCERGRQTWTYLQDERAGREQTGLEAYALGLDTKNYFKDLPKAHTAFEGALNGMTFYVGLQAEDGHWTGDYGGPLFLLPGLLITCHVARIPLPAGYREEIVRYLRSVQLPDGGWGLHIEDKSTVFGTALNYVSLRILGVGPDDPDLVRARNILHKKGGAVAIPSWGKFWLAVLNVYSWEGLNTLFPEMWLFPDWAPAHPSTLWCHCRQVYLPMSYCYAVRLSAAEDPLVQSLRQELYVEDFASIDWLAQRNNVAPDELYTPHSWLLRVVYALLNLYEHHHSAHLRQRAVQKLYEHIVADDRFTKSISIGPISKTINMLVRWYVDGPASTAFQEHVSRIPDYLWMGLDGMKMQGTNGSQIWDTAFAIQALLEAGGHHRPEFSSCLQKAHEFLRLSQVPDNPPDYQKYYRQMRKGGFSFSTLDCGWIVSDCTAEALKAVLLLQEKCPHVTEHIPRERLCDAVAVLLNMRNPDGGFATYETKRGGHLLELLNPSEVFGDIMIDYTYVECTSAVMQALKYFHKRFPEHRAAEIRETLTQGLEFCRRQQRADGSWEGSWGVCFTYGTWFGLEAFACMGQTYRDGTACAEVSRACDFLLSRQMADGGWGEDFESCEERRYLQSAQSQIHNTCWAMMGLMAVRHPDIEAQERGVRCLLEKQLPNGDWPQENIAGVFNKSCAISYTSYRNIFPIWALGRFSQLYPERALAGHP
Outline: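 Qualitative whole-cell screen: human HL-60 cells incubated with compound, then lysed and extracted; sterol pattern analysed by GC-MS. Enzyme target assigned from characteristic precursor accumulation: 2,3-oxidosqualene for OSC, 7-dehydrocholesterol for dehydrocholesterol reductase.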

| Compound | inhibition |
| --- | --- |
| C=CCN(C)CCCCCCOc1ccc(C(=O)c2ccc(Br)cc2)c(F)c1 | Active |
| CN(C)Cc1ccc([C@H]2CC[C@H](N(C)C(=O)c3ccc(Cl)cc3)CC2)cc1 | Active |

tested on: not listed separately; test: Inhibition of Saccharomyces cerevisiae OSC expressed in recombinant Saccharomyces cerevisiae SMY8 using [14C]-(3S)-2,3-oxidosqualene as substrate; conditions: not given

| Compound | IC50 [µM] |
| --- | --- |
| C=CCN(C)CCCCCCOc1ccc(C(=O)c2ccc(Br)cc2)c(F)c1 | 0.9 |

tested on: not listed separately; test: Cytotoxicity against human HL60 cells after 24 hrs by MTT assay; assay type: cell-based; conditions: HL-60, 24 h
Outline: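 MTT assay on human leukaemia HL-60 cells, following Mosmann; cisplatin as reference; triplicate experiments.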

| Compound | IC50 [µM] |
| --- | --- |
| COc1ccc(CN(C)Cc2ccc(C3=CCCN(C)C3)cc2)cc1 | > 50 |
| C=CCN(C)CCCCCCOc1ccc(C(=O)c2ccc(Br)cc2)c(F)c1 | 8 |
| CC(C)CCN(C)Cc1ccc(C2=CCCN(C)C2)cc1 | > 50 |
| CC(C)CCN(C)Cc1ccc(C2CCCN(C)C2)cc1 (racemic) | > 50 |
| CN(C/C=C/c1ccccc1)Cc1ccc(-c2cccnc2)cc1 | 44 |
| CC(C)CCCN(C)Cc1ccc(C2=CCCN(C)C2)cc1 | > 50 |
| CC(C)CCCN(C)Cc1ccc(C2CCCN(C)C2)cc1 (racemic) | > 50 |
| CC(C)CN(C)Cc1ccc(C2CCCN(C)C2)cc1 (racemic) | > 50 |
| CC(C)CN(C)Cc1ccc(C2=CCCN(C)C2)cc1 | > 50 |
| CN1CCC=C(c2ccc(CN(C)Cc3ccccc3)cc2)C1 | > 50 |
| CN(Cc1ccc(Cl)cc1)Cc1ccc(-c2cccnc2)cc1 | 21 |
| COC(=O)c1ccc(CN(C)Cc2ccc(C3=CCCN(C)C3)cc2)cc1 | > 50 |
| CN(C)Cc1ccc([C@H]2CC[C@H](N(C)C(=O)c3ccc(Cl)cc3)CC2)cc1 | > 50 |

tested on: HL-60; test: Inhibition of total cholesterol biosynthesis in human HL60 cells assessed as incorporation of 2-13C-acetate by GC-MS analysis; assay type: functional, cell-based; conditions: not given
Outline: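 HL-60 cells incubated with inhibitor in presence of 2-13C-acetate; newly made 13C-labelled cholesterol distinguished from unlabelled pre-existing cholesterol by GC-MS after extraction; IC50 for total cholesterol biosynthesis derived; triplicate experiments.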

| Compound | IC50 [µM] |
| --- | --- |
| C=CCN(C)CCCCCCOc1ccc(C(=O)c2ccc(Br)cc2)c(F)c1 | 0.092 |
| CN(C)Cc1ccc([C@H]2CC[C@H](N(C)C(=O)c3ccc(Cl)cc3)CC2)cc1 | 0.31 |
